Data published in ChEMBL document CHEMBL5724801, “EUbOPEN Chemogenomics Library - Multiplex” (2024).
“And” between values parts separate entries of the source, which are not always exact repeats. Equal values may be shown once.

Test system: Fibroblast
Test: Multiplex assay against human fibroblast
Assay type: toxicity, cell-based
Method in brief: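 Hoechst33342, BioTracker Green Microtubule Cytoskeleton Dye, MitoTracker Red and Annexin V Alexa Fluor 680 were added to live cells at seeding, and imaging on a CQ1 microscope at 37°C and 5% CO2 followed compound addition. Gating by CellPathfinder machine learning separated cells into Hoechst high-intensity objects or normal cells, then normal cells into healthy, pyknosed or fragmented nuclei, then pyknosed cells into mitotic or apoptotic. Per cents of healthy-nucleus cells are reported for the tubulin, mitochondrial-mass and membrane-permeability phenotypes.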

[1] = 12 h, 1 µM, compound concentration 1 uM
[2] = 12 h, 10 µM, compound concentration 10 uM
[3] = 24 h, 1 µM, compound concentration 1 uM
[4] = 24 h, 10 µM, compound concentration 10 uM
[5] = 48 h, 1 µM, compound concentration 1 uM
[6] = 48 h, 10 µM, compound concentration 10 uM

Cc1ccc(F)cc1C(=O)Nc1ccc(C(=O)N2Cc3cccn3Cc3ccccc32)c(Cl)c1 [LIXIVAPTAN]
Population Apoptotic (%) [1]: 40% and 50%
Population Fragmented Nuclei (%) [1]: 11% and 30%
Population Healthy Nuclei (%) [1]: 73% and 47%
Population Hoechst High Intensity Objects (%) [1]: 5% and 3%
Population Membrane Permeable-Phenotype (%) [1]: 0% and 1%
Population Mitochondria Different-Phenotype (%) [1]: 3% and 9%
Population Mitotic Cells (%) [1]: 59% and 50%
Population Normal (%) [1]: 94% and 96%
Population Pyknosed Nuclei (%) [1]: 15% and 21%
Population Tubulin-Different-Phenotype (%) [1]: 28% and 38%
Total Cell Count [1]: 186 and 117
Population Apoptotic (%) [2]: 34% and 31%
Population Fragmented Nuclei (%) [2]: 18% and 27%
Population Healthy Nuclei (%) [2]: 58% and 46%
Population Hoechst High Intensity Objects (%) [2]: 0% and 5%
Population Membrane Permeable-Phenotype (%) [2]: 2% and 6%
Population Mitochondria Different-Phenotype (%) [2]: 5% and 10%
Population Mitotic Cells (%) [2]: 65% and 68%
Population Normal (%) [2]: 99% and 94%
Population Pyknosed Nuclei (%) [2]: 23% and 25%
Population Tubulin-Different-Phenotype (%) [2]: 62% and 72%
Total Cell Count [2]: 137 and 179
Population Apoptotic (%) [3]: 50% and 32%
Population Fragmented Nuclei (%) [3]: 12% and 33%
Population Healthy Nuclei (%) [3]: 73% and 43%
Population Hoechst High Intensity Objects (%) [3]: 1% and 3%
Population Membrane Permeable-Phenotype (%) [3]: 1% and 5%
Population Mitochondria Different-Phenotype (%) [3]: 0% and 5%
Population Mitotic Cells (%) [3]: 50% and 67%
Population Normal (%) [3]: 98% and 96%
Population Pyknosed Nuclei (%) [3]: 14% and 23%
Population Tubulin-Different-Phenotype (%) [3]: 33% and 52%
Total Cell Count [3]: 172 and 126
Population Apoptotic (%) [4]: 25% and 51%
Population Fragmented Nuclei (%) [4]: 19% and 26%
Population Healthy Nuclei (%) [4]: 63% and 51%
Population Hoechst High Intensity Objects (%) [4]: 0% and 5%
Population Membrane Permeable-Phenotype (%) [4]: 2% and 11%
Population Mitochondria Different-Phenotype (%) [4]: 8% and 12%
Population Mitotic Cells (%) [4]: 75% and 48%
Population Normal (%) [4]: 99% and 94%
Population Pyknosed Nuclei (%) [4]: 17% and 22%
Population Tubulin-Different-Phenotype (%) [4]: 63% and 82%
Total Cell Count [4]: 142 and 174
Population Apoptotic (%) [5]: 63% and 50%
Population Fragmented Nuclei (%) [5]: 18% and 37%
Population Healthy Nuclei (%) [5]: 68% and 40%
Population Hoechst High Intensity Objects (%) [5]: 8% and 0%
Population Membrane Permeable-Phenotype (%) [5]: 0% and 4%
Population Mitochondria Different-Phenotype (%) [5]: 3% and 11%
Population Mitotic Cells (%) [5]: 36% and 50%
Population Normal (%) [5]: 91% and 99%
Population Pyknosed Nuclei (%) [5]: 13% and 21%
Population Tubulin-Different-Phenotype (%) [5]: 28% and 53%
Total Cell Count [5]: 181 and 111
Population Apoptotic (%) [6]: 70% and 73%
Population Fragmented Nuclei (%) [6]: 25% and 36%
Population Healthy Nuclei (%) [6]: 62% and 51%
Population Hoechst High Intensity Objects (%) [6]: 2% and 5%
Population Membrane Permeable-Phenotype (%) [6]: 0% and 6%
Population Mitochondria Different-Phenotype (%) [6]: 13%
Population Mitotic Cells (%) [6]: 29% and 26%
Population Normal (%) [6]: 97% and 94%
Population Pyknosed Nuclei (%) [6]: 11%
Population Tubulin-Different-Phenotype (%) [6]: 69% and 78%
Total Cell Count [6]: 149 and 170

Cc1onc(-c2ccccc2Cl)c1C(=O)N(C)c1ccc(Cl)cc1
Population Apoptotic (%) [1]: 60% and 35%
Population Fragmented Nuclei (%) [1]: 17% and 22%
Population Healthy Nuclei (%) [1]: 68% and 50%
Population Hoechst High Intensity Objects (%) [1]: 7% and 9%
Population Membrane Permeable-Phenotype (%) [1]: 0% and 6%
Population Mitochondria Different-Phenotype (%) [1]: 7% and 8%
Population Mitotic Cells (%) [1]: 39% and 65%
Population Normal (%) [1]: 92% and 90%
Population Pyknosed Nuclei (%) [1]: 13% and 27%
Population Tubulin-Different-Phenotype (%) [1]: 23% and 63%
Total Cell Count [1]: 178 and 161
Population Apoptotic (%) [2]: 36% and 37%
Population Fragmented Nuclei (%) [2]: 16% and 24%
Population Healthy Nuclei (%) [2]: 70% and 48%
Population Hoechst High Intensity Objects (%) [2]: 2% and 3%
Population Membrane Permeable-Phenotype (%) [2]: 2% and 5%
Population Mitochondria Different-Phenotype (%) [2]: 6% and 11%
Population Mitotic Cells (%) [2]: 63% and 62%
Population Normal (%) [2]: 97% and 96%
Population Pyknosed Nuclei (%) [2]: 13% and 27%
Population Tubulin-Different-Phenotype (%) [2]: 29% and 64%
Total Cell Count [2]: 144 and 151
Population Apoptotic (%) [3]: 44% and 39%
Population Fragmented Nuclei (%) [3]: 18% and 22%
Population Healthy Nuclei (%) [3]: 65% and 54%
Population Hoechst High Intensity Objects (%) [3]: 7% and 12%
Population Membrane Permeable-Phenotype (%) [3]: 0% and 8%
Population Mitochondria Different-Phenotype (%) [3]: 1% and 4%
Population Mitotic Cells (%) [3]: 55% and 60%
Population Normal (%) [3]: 92% and 87%
Population Pyknosed Nuclei (%) [3]: 16% and 23%
Total Cell Count [3]: 178 and 182
Population Apoptotic (%) [4]: 20% and 54%
Population Fragmented Nuclei (%) [4]: 16% and 21%
Population Healthy Nuclei (%) [4]: 76% and 55%
Population Hoechst High Intensity Objects (%) [4]: 2% and 4%
Population Membrane Permeable-Phenotype (%) [4]: 1% and 6%
Population Mitochondria Different-Phenotype (%) [4]: 4% and 6%
Population Mitotic Cells (%) [4]: 80% and 45%
Population Normal (%) [4]: 97% and 95%
Population Tubulin-Different-Phenotype (%) [4]: 32% and 59%
Total Cell Count [4]: 134 and 149
Population Apoptotic (%) [5]: 76% and 48%
Population Fragmented Nuclei (%) [5]: 26% and 28%
Population Healthy Nuclei (%) [5]: 62% and 54%
Population Hoechst High Intensity Objects (%) [5]: 9% and 11%
Population Membrane Permeable-Phenotype (%) [5]: 0% and 10%
Population Mitochondria Different-Phenotype (%) [5]: 1% and 6%
Population Mitotic Cells (%) [5]: 23% and 51%
Population Normal (%) [5]: 90% and 88%
Population Pyknosed Nuclei (%) [5]: 10% and 17%
Population Tubulin-Different-Phenotype (%) [5]: 22% and 51%
Total Cell Count [5]: 185 and 188
Population Apoptotic (%) [6]: 44% and 65%
Population Fragmented Nuclei (%) [6]: 25% and 31%
Population Healthy Nuclei (%) [6]: 68% and 55%
Population Hoechst High Intensity Objects (%) [6]: 4% and 1%
Population Membrane Permeable-Phenotype (%) [6]: 0% and 8%
Population Mitochondria Different-Phenotype (%) [6]: 3% and 6%
Population Mitotic Cells (%) [6]: 55% and 35%
Population Normal (%) [6]: 95% and 98%
Population Pyknosed Nuclei (%) [6]: 6% and 12%
Population Tubulin-Different-Phenotype (%) [6]: 34% and 53%
Total Cell Count [6]: 141 and 166
